This passage reports IC50, CC50 and EC50 results from ChEMBL document CHEMBL4130495, “Design, synthesis and biological evaluations of N-Hydroxy thienopyrimidine-2,4-diones as inhibitors of HIV reverse transcriptase-associated RNase H” (Eur J Med Chem, 2017).

The target in data set [1] is Human immunodeficiency virus type 1 integrase (Human immunodeficiency virus 1, UniProt Q7ZJM1). Description: Inhibition of HIV1 integrase pre-incubated for 10 mins before DNA substrate addition and measured after 30 mins.
Data set [2] deals with Human immunodeficiency virus type 1 reverse transcriptase (Human immunodeficiency virus 1, UniProt Q72547). Put plainly: Inhibition of RNH activity of recombinant HIV1 reverse transcriptase RNase H assessed as reduction in internal cleavage of RNA strand using RNA/DNA duplex substrate HTS-1.
Another data set deals with P4R5. Put plainly: Cytotoxicity in human P4R5 cells assessed as reduction in cell viability by MTS assay. Background: Tetrazolium assays rely on reduction of a dye to a coloured formazan, in cell work by metabolically active cells.
The target in another data set is Gag-Pol polyprotein (Human immunodeficiency virus type 1 group M subtype B (isolate HXB2)(HIV-1), UniProt P04585). Put plainly: Inhibition of polymerase activity of recombinant HIV1 reverse polymerase assessed as reduction in extension of an 18 nucleotide DNA primer using template/primer and dNTPs incubated for 30 mins. More on the design: species or system Human immunodeficiency virus 1. The essentials:
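Recombinant HIV-1 RT (20 nM) was used with 40 nM template/primer (18-nt DNA primer annealed to a 100-nt DNA template) and 10 µM dNTPs in 50 mM Tris pH 7.8, 50 mM NaCl, with 1% DMSO and increasing compound concentrations. Reactions were started with 6 mM MgCl₂, run 30 min at 37 °C, and stopped with 100 mM EDTA. IC50 is reported as mean ± SD of ≥2 independent experiments.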

Data set [3] deals with Human immunodeficiency virus 1. Description: Antiviral activity against HIV1 infected in human P4R5 cells assessed as reduction in viral infection preincubated with cells for 24 hrs followed by viral infection measured after 48 hrs by fluorescence based beta-galactosidase reporter gene based MAGI assay. The data set is classed as functional, organism-based. Background: In a reporter assay the amount or activity of a reporter protein is the signal.

Human immunodeficiency virus type 1 integrase, sequence (Q7ZJM1 whole entry): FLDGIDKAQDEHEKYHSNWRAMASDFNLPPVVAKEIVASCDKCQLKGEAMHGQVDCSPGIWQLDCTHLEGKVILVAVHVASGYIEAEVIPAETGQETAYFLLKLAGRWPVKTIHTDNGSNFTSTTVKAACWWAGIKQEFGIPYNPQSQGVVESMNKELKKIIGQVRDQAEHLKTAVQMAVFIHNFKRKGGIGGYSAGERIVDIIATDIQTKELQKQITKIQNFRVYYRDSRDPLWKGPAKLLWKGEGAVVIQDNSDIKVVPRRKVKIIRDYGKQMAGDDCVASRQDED

As a reminder, the IC50 is the concentration that gives 50% inhibition. By CC50 is commonly meant the concentration at which the toxic effect on the cells reaches its halfway point. By EC50 is commonly meant the concentration giving half of the maximal effect. As to `Cc1sc2[nH]c(=O)n(O)c(=O)c2c1C`, the half-maximal inhibitory concentration (IC50) in data set [1] was 8.4 µM; in data set [2], 0.1 µM; at Gag-Pol polyprotein it was greater than 10 µM. For the same compound, the CC50 in the data set on P4R5 (P4R5) was found to be 62 µM. Further, in data set [3], the EC50 is 8.9 µM.
In the case of `O=c1[nH]c2cc(-c3ccc(F)cc3)sc2c(=O)n1O`, the concentration for half-maximal inhibition (IC50) was 17 µM in data set [1], 0.2 µM in data set [2] and greater than 10 µM on Gag-Pol polyprotein. The CC50 in the data set on P4R5 (P4R5 cells) is greater than 100 µM. Further, in data set [3], the EC50 is greater than 20 µM.
In the case of `O=c1[nH]c2cc(-c3ccc(Cl)cc3)sc2c(=O)n1O`, the IC50 in data set [1] is 23 µM; in data set [2] it was 0.07 µM; at Gag-Pol polyprotein, greater than 10 µM. In addition, the CC50 in the data set on P4R5 (P4R5 cells) is greater than 100 µM. The EC50 in data set [3] was greater than 20 µM.
For `O=c1[nH]c2cc(-c3ccccc3)sc2c(=O)n1O`, the IC50 was 4.5 µM in data set [1], 0.1 µM in data set [2] and greater than 10 µM on Gag-Pol polyprotein. Further, the cytotoxic concentration (CC50) in the data set on P4R5 (P4R5) amounted to 28 µM. Besides, in data set [3], the EC50 stood at 11 µM.
`O=c1[nH]c2c(c(=O)n1O)CN(Cc1ccccc1)CC2`: the 50% inhibitory concentration (IC50) in data set [1] was greater than 100 µM; on Gag-Pol polyprotein, greater than 10 µM.
Take `O=c1[nH]c2cc(-c3ccc(Cl)cc3)ccc2c(=O)n1O`: the figures for the IC50 (in data set [2]; at Gag-Pol polyprotein) were 0.2 µM and greater than 10 µM, respectively. Further, in the data set with P4R5 (P4R5), the 50% cytotoxic concentration (CC50) is 9.9 µM. Further, the EC50 in data set [3] is 4.5 µM.
For the compound `O=c1[nH]c2sc(Cc3ccccc3)cc2c(=O)n1O`, the IC50 is 5 µM in data set [1], 0.043 µM in data set [2] and greater than 10 µM at Gag-Pol polyprotein. The CC50 in the data set with P4R5 (P4R5 cells) was greater than 100 µM. For the same compound, the EC50 in data set [3] is greater than 20 µM.
The like results for `O=c1[nH]c2scc(-c3ccc(Cl)cc3)c2c(=O)n1O` were, in that order, 2.1 µM, 0.04 µM, greater than 10 µM, greater than 100 µM and 7.4 µM.
Turning to `O=c1[nH]c2cc(-c3ccccc3)ccc2c(=O)n1O`, the IC50 in data set [1] was 11 µM; in data set [2] it was 0.2 µM; at Gag-Pol polyprotein, greater than 10 µM. Further, the CC50 in the data set on P4R5 (P4R5) came out at 6 µM. Further, the EC50 in data set [3] turned out to be 3.8 µM.
The matching figures for `O=c1[nH]c2sccc2c(=O)n1O`: 35 µM, 0.2 µM, greater than 10 µM, 54 µM and 18 µM.
In the case of `Cc1c(C(=O)O)sc2[nH]c(=O)n(O)c(=O)c12`, the figures for the IC50 (in data set [1]; in data set [2]; at Gag-Pol polyprotein) were 7.9 µM, 0.1 µM and greater than 10 µM, respectively. In the data set with P4R5 (P4R5 cells), the CC50 is greater than 100 µM. Besides, the EC50 in data set [3] was greater than 20 µM.
For `Cc1csc2[nH]c(=O)n(O)c(=O)c12`, the IC50 was 12 µM in data set [1], 0.1 µM in data set [2] and greater than 10 µM on Gag-Pol polyprotein. Also, the CC50 with P4R5 (P4R5) is 81 µM. In data set [3], the EC50 is greater than 20 µM.
As for `O=c1[nH]c2sc(-c3ccccc3)cc2c(=O)n1O`, the IC50 in data set [1] was 2.2 µM; in data set [2], 0.084 µM; on Gag-Pol polyprotein, greater than 10 µM. The CC50 with P4R5 (P4R5 cells) was greater than 100 µM. Further, in data set [3], the EC50 is greater than 20 µM.
Regarding `O=c1[nH]c2scc(-c3ccccc3)c2c(=O)n1O`, the values for the IC50 (in data set [1]; in data set [2]; at Gag-Pol polyprotein) were 1.3 µM, 0.1 µM and greater than 10 µM, respectively. Further, the CC50 in the data set on P4R5 (P4R5 cells) is greater than 100 µM. In addition, the EC50 in data set [3] was determined as 14 µM.
Regarding `O=C1Cc2cc(-c3ccccc3)ccc2C(=O)N1O`, the IC50 in data set [1] was 2 µM; in data set [2], 1.3 µM; on Gag-Pol polyprotein, greater than 10 µM. Besides, the CC50 in the data set on P4R5 (P4R5) came out at 19 µM. Moreover, in data set [3], the EC50 turned out to be 16 µM.
